ANO1 block – blocks the mouse calcium-activated chloride channel TMEM16A; normalized B-score (activity score, 25-100; higher = stronger inhibition) at 10 µM; hit rate 1.2% among 310,000; HEK293 TMEM16A/YFP iodide influx fluorescence, ionomycin; Q8BHY3; AID 588511;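 active = ratio plate-corrected score three or more library SD toward inhibition, starting fluorescence score within five deviations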;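 also: score derived from kinetic fluorescence span divided by baseline fluorescence per well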
Target sequence (Q8BHY3 whole entry, looked up): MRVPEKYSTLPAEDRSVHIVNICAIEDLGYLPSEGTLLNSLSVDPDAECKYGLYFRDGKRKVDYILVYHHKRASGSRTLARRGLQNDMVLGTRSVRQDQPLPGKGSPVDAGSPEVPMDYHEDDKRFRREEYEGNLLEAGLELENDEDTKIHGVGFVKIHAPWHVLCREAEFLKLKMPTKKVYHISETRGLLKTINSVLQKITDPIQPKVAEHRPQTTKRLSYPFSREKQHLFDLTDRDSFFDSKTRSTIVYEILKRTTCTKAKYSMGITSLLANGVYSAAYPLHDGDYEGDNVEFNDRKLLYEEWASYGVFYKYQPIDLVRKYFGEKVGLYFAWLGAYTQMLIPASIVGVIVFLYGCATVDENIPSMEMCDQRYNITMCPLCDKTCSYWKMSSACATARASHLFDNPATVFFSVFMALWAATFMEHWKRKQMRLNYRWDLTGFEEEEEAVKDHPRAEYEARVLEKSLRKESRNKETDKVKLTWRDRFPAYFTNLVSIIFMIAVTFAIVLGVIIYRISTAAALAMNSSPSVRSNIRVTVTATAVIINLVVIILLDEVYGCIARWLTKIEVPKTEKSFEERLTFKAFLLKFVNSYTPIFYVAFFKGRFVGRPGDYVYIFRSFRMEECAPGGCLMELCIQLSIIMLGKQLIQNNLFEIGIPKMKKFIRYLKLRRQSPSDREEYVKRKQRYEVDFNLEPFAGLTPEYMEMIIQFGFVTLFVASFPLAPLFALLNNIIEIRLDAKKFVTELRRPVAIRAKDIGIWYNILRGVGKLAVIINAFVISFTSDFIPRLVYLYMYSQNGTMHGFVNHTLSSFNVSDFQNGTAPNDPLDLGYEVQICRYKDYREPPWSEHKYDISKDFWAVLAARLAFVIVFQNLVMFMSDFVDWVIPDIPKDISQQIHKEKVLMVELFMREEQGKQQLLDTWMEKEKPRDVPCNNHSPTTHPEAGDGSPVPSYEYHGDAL
CRFBP-R2 agonist – agonists of human CRF-binding protein/CRF-R2 receptor complex | HEK293 CRF-R2/CRF-BP, calcium dye fluorescence (FLIPR); percent of saturating CRF peptide response | activation, % at 13.2 µM | hit rate 0.46% among 350,000;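 active = activation of at least 50%, plus an integration ratio under a set limit after plate pattern correction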;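 also: plate controls were neutral control wells without compound for no effect and CRF at EC100 for full effect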
TAAR1 ag – agonists of human TAAR1 | CHO RD-HGA16 TAAR1, Fluo-8 calcium fluorescence; vehicle wells 0%, saturating PEA agonist 100% | activation, % at 3 µM | hit rate 0.99% among 360,000 | Q96RJ0 | AID 624467;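 active = activation above the mean activation of all test compounds in the run plus 3 SD, cut at about 38% in these data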
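System: CHO-derived RD-HGA16 cells with stable Gα16 and human TAAR1 / Times: 17-24 h plating, Fluo-8 75 min 37 °C, 30 min RT / Technique: calcium-sensitive Fluo-8 signal, excitation 470-495, emission 515-575 nm / Measure: % activation relative to PEA EC100 response / Benchmarks: DMSO and PEA EC100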
CRFBP-R2 block – blocks CRF-induced signaling of the CRF-BP/CRF-R2 complex | hit rate 0.59% among 350,000 | HEK293 CRF-R2/CRF-BP, CRF-induced calcium fluorescence | inhibition, % at 11.8 µM | AID 588475;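 active = inhibition of the ligand-induced calcium signal above about 50% at the single tested concentration, limit read from the data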
TMEM16A act – activates or potentiates the mouse TMEM16A chloride channel; Q8BHY3; HEK293 TMEM16A/YFP-H148Q/I152L, iodide quench fluorescence; active compounds read low; AID 623877; hit rate 0.3% among 340,000; B-score at 10 µM;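 active = fluorescence-ratio B-score plate-corrected deviation score at least 3 library SD below zero, with starting fluorescence score within 5 deviations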;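 also: channel opened by trigger with iodide after compound preincubation; score built on the fluorescence ratio of max minus min over baseline; more negative score means more quench and so TMEM16A activation or potentiation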
TAAR1 antagonist – human TAAR1 antagonism; inhibition, % at 3 µM; CHO RD-HGA16 TAAR1, Fluo-8 calcium fluorescence, antagonist; hit rate 1.5% among 360,000; Q96RJ0;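 active = inhibition above a per-plate cutoff, the mean inhibition of test compounds on that plate plus 3 SD, cut at about 49% in these data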;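 also: 0% = DMSO plus EC80 beta-PEA response and 100% = DMSO alone without agonist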
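Material: CHO RD-HGA16 cells bearing hTAAR1; compound dosing: one-point dosing, 3 µM nominal final; schedule: dye loading 75 min at 37 °C, then 30 min room temperature; measured by: calcium fluorescence with Fluo-8; control set: vehicle and agonist controls; replication: n of 1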
TMEM16A reconf – re-confirmation of mouse TMEM16A chloride channel inhibitors | shares compounds with ANO1 block | HEK293 TMEM16A/YFP-H148Q, iodide quench fluorescence; ionomycin added to raise cell calcium | inhibition, % at 10 µM | hit rate 39% among 2,300;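 active = mean duplicate percent inhibition, scaled so buffer wells are 0 and the reference blocker 100, over three buffer SD above buffer mean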
HEK293 Ca mobil – alters calcium mobilization in TMEM16A HEK293 cells, counter-screen. AID 652231. shares compounds with ANO1 block. calcium response (% of ionomycin), % at 10 µM. hit rate 2% among 2,300. TMEM16A/YFP HEK293, Fluo4 calcium mobilization;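 active = duplicate-averaged calcium signal over 20% of the ionomycin maximum, relative to buffer baseline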;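 also: each well's signal is peak minus trough fluorescence divided by its pre-addition baseline; 0% = buffer wells and 100% = ionomycin wells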
YFP-HEK293 quench – parental YFP-HEK293 iodide quench counter-screen activity | shares compounds with ANO1 block | ionomycin | YFP ratio F(max-min)/F0 at 10 µM | 2,300 tested, under 10 active | AID 652233;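 active = yellow fluorescent protein signal ratio exceeding the buffer control mean by over 5 SD of those controls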;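 also: ratio is mean of duplicate wells from kinetic YFP trace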
ClC-1 inh – rat ClC-1 inhibition, TMEM16A specificity screen; shares compounds with ANO1 block; 2,300 tested, under 10 active; ratio percent, % at 10 µM; CHO ClC-1-YFP, iodide influx fluorescence quench; iodide control reads 0, buffer control 100;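 active = duplicate-mean ratio percent above the mean of iodide-only control wells, which defines zero, plus 5 of their SD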;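 also: higher percent means stronger block of ClC-1 iodide influx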
* hit, by the source's call; i = inactive; nt = not tested or not shown. This is a sample that favours compounds with a hit; in the whole collection about 3.9% have one here.

SMILES	ANO1 block	CRFBP-R2 agonist	TAAR1 ag	CRFBP-R2 block	TMEM16A act	TAAR1 antagonist	TMEM16A reconf	HEK293 Ca mobil	YFP-HEK293 quench	ClC-1 inh
O=c1c2c([nH]c3ccc(Br)cc13)CCCC2	i	-0.9	-2.9	5.7	i	-9.8	nt	nt	nt	nt
COc1cccc(NC(=O)C2CCN(Cc3cnn(-c4ccccc4)c3-n3cccc3)CC2)c1	25*	-1.0	11.6	-2.8	i	-7.8	i	i	-1.38	-9.0
O=C(Nc1ccccc1O)c1ccccc1O	100*	16.7	10.4	47.3	i	0.4	31.5%*	i	-1	-26.0
Cc1c(Br)c([N+](=O)[O-])nn1CC(=O)Nc1cccc2nonc12	i	-0.2	3.5	-2.8	i	-17.8	nt	nt	nt	nt
CC1=C(C(=O)Nc2cc(C(=O)N3CCN(c4ccc(Cl)cc4)CC3)ccc2C)SCCO1	nt	-1.4	6.7	-0.3	nt	40.0	nt	nt	nt	nt
O=c1c(Cl)c(N/N=C/c2ccc(Cl)cc2)cnn1-c1ccccc1	i	-1.2	13.5	-6.5	i	-6.2	nt	nt	nt	nt
CCc1ccc(C(C)NC(=O)Cn2cnc3c(=O)n(C)c(=O)n(C)c32)cc1 (stereo not given)	25*	17.0	37.5*	3.3	i	1.0	i	i	-0.879	-2.5
CN(CCc1ccccc1)C(=O)c1ccc(NC(=O)Cc2ccc(NC(=O)C3CCN(S(=O)(=O)c4cccc([N+](=O)[O-])c4)CC3)cc2)cc1	nt	6.3	28.4	3.9	nt	-10.3	nt	nt	nt	nt
CCCOc1ccc(-c2nc(SCc3ccccc3)[nH]c(=O)c2C#N)cc1OC	100*	0.9	0.0	35.4	i	-27.5	29.5%*	i	-1.15	-4.5
CCC1CCCCN1S(=O)(=O)c1ccc(NC(=O)c2ccncc2)cc1 (stereo not given)	25*	-0.3	11.9	1.4	i	18.1	22.0%*	i	-0.956	-14.5
CCN(C(=O)Cc1c(C(=O)O)[nH]c2ccccc12)c1cc(OC)ccc1OC	100*	-0.6	10.7	-20.3	i	9.0	i	i	-1.07	-4.5
O=C(c1cc(=O)[nH]c2ccccc12)N1CCc2ccccc2C1	i	-0.5	0.2	0.8	i	6.1	nt	nt	nt	nt
COC(=O)c1ccc(N2NC(=O)/C(=C/c3cc(OC)c(O)c(OC)c3)C2=O)cc1	i	10.8	5.5	-43.0	i	-4.5	i	i	-0.752	-34.0
CCCC(=O)n1nc(-c2ccc(Cl)cc2)nc1SC	i	2.1	2.3	8.7	i	0.5	nt	nt	nt	nt
COc1ccc(C2CC(=O)c3c(C)nc(N4CCN(Cc5ccccc5)CC4)nc3C2)cc1OC (stereo not given)	100*	0.8	4.4	8.0	i	33.7	26.0%*	i	-0.914	-14.0
CC(C)C[C@H]1CN=C(N(C)C)N1CCc1cccc(F)c1	nt	-0.2	14.4	-1.3	i	7.5	nt	nt	nt	nt
Cc1ccc(Nc2nc(-c3cccs3)cs2)nc1	100*	1.8	-1.3	-37.9	i	-13.0	i	i	-0.796	-12.5
CC1CCCCC1NC(=S)NC(=O)c1sc2ccccc2c1Cl (stereo not given)	i	-1.8	1.5	-19.3	i	-27.9	nt	nt	nt	nt
Cc1ccc(Sc2c(CO)c(-c3ccccc3)nn2C)cc1	100*	1.0	0.0	-9.0	i	15.1	27.5%*	22.5%*	-1.18	-30.0
